Screening data (PubChem)
Hits are enriched below; roughly 3.1% of the tested compounds scored in any of these assays.
Myeloid diff 2 – compounds promoting myeloid differentiation | ER-HoxA9 myeloid progenitors, lysozyme-GFP differentiation, flow cytometry | calls only at 10 µM | actives 1% (n = 360,000) | AID 624256;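 active = normalized GFP-positive differentiation at or above the plate's own cutoff, the solvent-only control mean plus 3 SD; inconclusive = no clear call, values can overlap the other calls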;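 also: cells exposed to compound for four days before flow analysis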
Fh CTSL1 inh – cathepsin L1 inhibition, PFM18AAP counter-screen; recombinant F. hepatica cathepsin L1, Z-Leu-Arg-MCA fluorescence; inhibition, % at 5.96 µM; actives 0.49% (n = 300,000); AID 1906;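 active = inhibition above the mean of all tested compounds plus 3 SD, set per screening campaign, cut at about 17% in these data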;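 also: 0% = plate median of test compound wells and 100% = 1 µM Z-Phe-Ala-diazomethylketone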
NadD inh – blocks S. aureus nicotinate mononucleotide adenylyltransferase; purified NadD enzyme, colorimetric absorbance read-out; inhibition, % at 20 µM; actives 0.78% (n = 360,000); in the data active = inhibition above about 26%
PP1 inh – PP1-alpha (human) inhibition in PP5 counter-screen | inhibition, % at 6.7 µM | actives 0.9% (n = 320,000) | purified PP1alpha, OMFP fluorescence;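 active = inhibition above the mean inhibition of all tested compounds plus 3 SD, computed separately for each screening campaign, cut at about 15% in these data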
PP5 inh – PP5 (human) phosphatase inhibition | P53041 | purified PP5c, OMFP substrate fluorescence | inhibition, % at 6.7 µM | actives 0.18% (n = 320,000) | AID 1987;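 active = inhibition above the campaign's mean inhibition across all tested compounds plus 3 SD, cut at about 9.5% in these data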;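 also: 0% = DMSO only and 100% = 100 µM cantharidin control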
Target sequence (P53041 whole entry, looked up): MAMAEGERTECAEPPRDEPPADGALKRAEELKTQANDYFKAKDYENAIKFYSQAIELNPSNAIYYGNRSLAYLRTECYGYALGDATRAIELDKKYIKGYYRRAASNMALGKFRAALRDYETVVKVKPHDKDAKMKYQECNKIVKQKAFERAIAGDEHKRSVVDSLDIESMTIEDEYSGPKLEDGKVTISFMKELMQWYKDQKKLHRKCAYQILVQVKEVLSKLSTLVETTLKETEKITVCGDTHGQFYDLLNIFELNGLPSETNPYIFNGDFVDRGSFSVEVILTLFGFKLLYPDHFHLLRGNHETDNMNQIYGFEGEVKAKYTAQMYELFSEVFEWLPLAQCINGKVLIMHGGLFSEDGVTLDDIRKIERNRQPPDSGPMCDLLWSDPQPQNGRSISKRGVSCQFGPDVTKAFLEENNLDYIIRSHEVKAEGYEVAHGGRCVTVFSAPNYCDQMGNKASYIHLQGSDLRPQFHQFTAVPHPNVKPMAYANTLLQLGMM
HCV core dimer – blocks dimerization of HCV core protein; TR-FRET GST/Flag-core106 dimerization, 1536-well; actives 0.33% (n = 300,000); inhibition, % at 5 µM; AID 1899;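 active = inhibition above the mean of all tested compounds plus 3 SD, set per screening campaign, cut at about 45% in these data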
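Assay system: GST-tagged and Flag-tagged HCV core protein residues 1-106 / Times: compound-protein-antibody incubation 4 h at 22.5 °C / Signal: time-resolved FRET, ex 340 nm, em 617 and 671 nm / Evaluation: % inhibition based on acceptor/donor emission ratio / Benchmarks: wells lacking GST-core106 and wells with excess unlabelled core106 / Repeats: singlicate, one well per compound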
PP1 confirm – confirmation of human PP1 phosphatase inhibitors; purified PP1alpha, OMFP substrate fluorescence; inhibition, % at 6.7 µM; actives 52% (n = 1,900); shares compounds with PP1 inh; AID 2358;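 active = mean PP1 inhibition above a set limit taken from the earlier primary screen, cut at about 15% in these data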
PP5 counter – inhibits human PP5 phosphatase in PP1 counter-screen; shares compounds with PP1 inh; purified PP5c, OMFP fluorescence; inhibition, % at 6.7 µM; actives 4% (n = 1,900); AID 2360;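 active = mean PP5 inhibition over triplicate wells above about 9.5% taken from the earlier PP1 screen, limit read from the data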
* hit, by the source's call; i = inactive; ? = inconclusive; / = no result shown; + = active, no number; ! = repeats disagree.

SMILES | Myeloid diff 2 | Fh CTSL1 inh | NadD inh | PP1 inh | PP5 inh | HCV core dimer | PP1 confirm | PP5 counter
O=C(NNC1=NCCC1)c1ccc(Br)cc1 | i | 1 | -3 | -3 | -1 | -7 | / | /
Oc1c(CN2CCc3ccccc3C2)cc(Cl)c2cccnc12 | ? | 0 | -1 | 31* | 2 | 4 | 40* | 0
CC(C)(C)OC(=O)N1CCc2onc(-c3ccccc3F)c2C1=O | i | / | 6 | / | / | / | / | /
CC1CCCN(S(=O)(=O)c2ccc(NC(=O)CN3CCCCC3)cc2)C1 (stereo not given) | i | -4 | -6 | -1 | -3 | 10 | / | /
CCCN(Cc1nnc(-c2ccccc2Cl)o1)C(=O)c1cc(S(=O)(=O)N2CCOCC2)ccc1F | i | -1 | -5 | -3 | 0 | 2 | / | /
COc1cc(NS(=O)(=O)c2ccc(Nc3nc(-c4ccccn4)cs3)cc2)nc(OC)n1 | i | 0 | 10 | 63* | 7 | 4 | 71* | 1
O=C(Cn1cnc2c(NC(=O)OCc3ccccc3)ncnc21)NCc1ccccn1 | i | / | -3 | -11 | 0 | / | / | /
NC(=O)CC(NC(=O)c1ccc(Br)cc1)c1ccc(N2CCCCCCC2)c([N+](=O)[O-])c1 (stereo not given) | i | 0 | 0 | 7 | 6 | 1 | / | /
NC(=O)CC(NC(=O)Cc1cccc2ccccc12)c1ccc(NC2CCCCCC2)c([N+](=O)[O-])c1 (stereo not given) | i | 1 | 15 | 24* | 2 | 8 | 24* | -4
Cc1onc(-c2ccccc2)c1C(=O)NC(=S)NNC(=O)c1cc(-c2ccc(F)cc2)n[nH]1 | i | -1 | 18 | 29* | 2 | 5 | 22* | -1
CN1C[C@@H]2[C@@H]3C(=O)N(Cc4ccccc4)C(=O)[C@@H]3[C@](Cc3ccccc3)(C1=O)N2C(=O)c1ccccc1 | i | / | 4 | / | / | / | / | /
O=S(=O)(Nc1nc2ccccc2nc1NCc1ccco1)c1ccc(F)cc1 | i | 0 | 6 | -2 | -1 | 5 | / | /
COc1ccccc1C(=O)NC(=O)COC(=O)c1nc2nc(C)cc(C)n2n1 | i | 5 | 5 | -2 | -1 | -7 | / | /
CSc1ccccc1NC(=O)COC(=O)c1cnc(C)cn1 | i | / | 0 | / | / | / | / | /
COc1ccccc1NC(c1cccnc1)c1ccc2cccnc2c1O (stereo not given) | i | 7 | 19 | 18* | 3 | -7 | 19* | -3
COc1ccc(N2CCN(C(=O)C(=O)c3cc(OC)c(OC)c(OC)c3)CC2)cc1 | i | / | / | / | / | / | / | /
COc1ccccc1CNC(=O)c1ccc2nc3[nH]c4ccccc4c3nc2c1 | i | 0 | 9 | 21* | 3 | 1 | 23* | -2
CCOc1ccccc1N(C)C(=O)c1cn(C)c(=O)c2ccccc12 | i | 1 | -1 | -1 | -1 | 0 | / | /
O=C(/C=C/c1ccc(Br)cc1)c1ccc(NC(=O)c2ccco2)cc1 | i | -4 | 8 | 22* | 1 | 29 | 22* | 1
Cc1ccc(Nc2c(-c3ccc(N4CCOCC4)cc3)nc3cnccn23)cc1 | i | 2 | 5 | 63* | -1 | -5 | -3 | -3
CC(C)(C)c1ccc(C(=O)c2cn[nH]c2-c2ccccc2O)cc1 | i | 3 | -10 | 5 | 4 | -9 | / | /
N#CC(C#N)=C1C=C2C=C(N3CCCCC3)CCC2CC1 (stereo not given) | / | 8 | / | -88 | -66 | -21 | / | /
CCOC(=O)c1cn(Cc2ccccc2)c(C(=O)OC(C)(C)C)c1O | i | 4 | -3 | 22* | 3 | 3 | 36* | -4
Cc1ccc(C(=O)O/N=C/c2c(N3CCOCC3)n(C)c3ccccc23)cc1 | i | 1 | 5 | 21* | 3 | 3 | -1 | 1
COc1ccc(/C=C/c2nnc(NC(=O)COc3ccc(C)cc3)s2)cc1 | i | -2 | 2 | 18* | -4 | -3 | 7 | -6
SMILES | Myeloid diff 2 | Fh CTSL1 inh | NadD inh | PP1 inh | PP5 inh | HCV core dimer | PP1 confirm | PP5 counter
Oc1ccccc1Nc1nc(NCc2ccccc2)c2ccccc2n1 | i | 4 | 5 | 19* | 3 | -1 | 0 | 3
Cc1ccc(NC(=O)COC(=O)c2ccc(=O)n(Cc3ccccc3)n2)cc1F | i | 13 | -3 | 1 | 1 | 7 | / | /
CCCCSc1nc(C)cc(SCC(=O)N/N=C/c2cccc(OC)c2O)n1 | i | 7 | 8 | 21* | 3 | 10 | 12 | 1
CN=c1sc2ccccc2n1CC(O)c1ccccc1 (stereo not given) | i | 3 | 0 | 4 | 1 | -4 | / | /
O=C(O)c1ccc(N/N=C/c2ccc(OC(=O)c3cccc(Cl)c3)cc2)cc1 | i | 18* | 26 | 52* | 1 | -101 | 14 | -1
N#CCCCCn1ccc(NC(=O)c2ccc(Cl)cc2O)n1 | i | 4 | -8 | 1 | 3 | 4 | / | /
CCOC(=O)c1c(C)c(-c2ccccc2)n(CC(=O)NCCCN(CC)CC)c1C | i | -3 | -2 | -5 | 0 | 7 | / | /
Cc1ccc(S(=O)(=O)N2CCOCC(=O)NCCOCCNC(=O)COCC2)cc1 | i | / | -1 | / | / | / | / | /
COc1ccc(N2Cc3ccc(C(=O)N/N=C\c4ccc(O)cc4O)cc3C2)cc1 | / | 2 | / | 19* | 4 | 68* | 13 | -3
CCOC(=O)c1ccc(NC(=O)C2C3CCC(C3)C2C(=O)O)cc1 (stereo not given) | i | 1 | -2 | -1 | -5 | 4 | / | /
CCCCCCSc1cccc(-c2nc3cc(C)ccn3c2NCc2ccccc2)c1 | i | 1 | 3 | 19* | 3 | -8 | 4 | 0
O=C(N/N=C/c1ccncc1)c1cccc(S(=O)(=O)Nc2ccc(Cl)cc2)c1 | + | -3 | -1 | 21* | 1 | 4 | 7 | -4
O=C1/C(=C\c2cccc([N+](=O)[O-])c2O)SC(=S)N1Cc1ccccc1 | i | 3 | 11 | 2 | -4 | 10 | / | /
COc1ccc(N2CCN(c3ncnc4c3cnn4-c3ccc(C)cc3C)CC2)cc1 | i | 1 | -7 | 2 | 1 | -2 | / | /
Cc1ncc(C[n+]2csc(CCO)c2C)c(N)n1 | i | 4 | 2 | -3 | -1 | 0 | / | /
CCCCCCCCCCCCCCCC[N+](C)(C)CCN(Cc1ccc(OC)cc1)c1ncccn1 | / | 2 | 75* | 69* | 11* | -17 | 35* | 7
